Measured values from ChEMBL document CHEMBL4376902, “CN128: A New Orally Active Hydroxypyridinone Iron Chelator” (J Med Chem, 2020).

Columns and labels:
[1] = Apparent clearance in Sprague-Dawley rat at 300 umol/kg, po measured up to 1440 mins by LC/MS/MS analysis; assay type: ADME, organism-based; conditions: in vivo, read-out: CL(app) (converted)
[2] = Toxicity in Sprague-Dawley rat assessed as induction of histopathological changes in bone marrow at 25 to 116 mg/kg, po dosed daily for 4 weeks during chronic 4 week toxicity test; assay type: organism-based; conditions: in vivo, 672 h
Mus musculus [3] = experiment: Toxicity in mouse assessed as reduction in total white cell counts at 200 mg/kg, po dosed once daily for 2 months as 5 days per week schedule; conditions: in vivo, 120 h
Mus musculus [4] = experiment: Toxicity in mouse assessed as reduction in neutrophils counts at 200 mg/kg, po dosed once daily for 2 months as 5 days per week schedule; conditions: in vivo, 120 h
[5] = Ratio of drug level in intestine to plasma in rat at 150 umol/kg, po measured within 10 mins by LC-MS/MS analysis; assay type: ADME, organism-based; conditions: intestine and plasma
Summary of the method: (§1)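 SD rats (half male, half female, n = 6 per group) given a single oral 150 μmol/kg dose. Killed at 10 min, 30 min, 2 h or 6 h; tissues washed in saline, weighed and homogenised in acetonitrile/water 1:9 (125 mg/mL). Tissue levels compared with plasma.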

[6] = Binding affinity to Fe2+ ion assessed as affinity constant by spectrophotometric titration method
Summary of the method: (§2)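 Automated spectrophotometric titration with 0.1 M KOH in 0.1 pH steps, 3 min equilibration per step, 50 mm cuvette, iron complexes at ca. 40 µM. Titrated in competition with metal hydrolysis species up to pH 12.0. Hydrolysis constants taken from critical compilations. Iron spectra fitted over 400–700 nm.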

Mus musculus [7] = experiment: Toxicity in mouse assessed as reduction in erythrocyte population at 200 mg/kg, po dosed once daily for 2 months as 5 days per week schedule; conditions: in vivo, 120 h
[8] = Ratio of drug level in adrenal gland to plasma in rat at 150 umol/kg, po measured within 10 mins by LC-MS/MS analysis; assay type: ADME, organism-based; conditions: adrenal gland and plasma; summary of the method: as §1
[9] = Ratio of drug level in liver to plasma in rat at 150 umol/kg, po measured within 10 mins by LC-MS/MS analysis; assay type: ADME, organism-based; conditions: liver and plasma; summary of the method: as §1
[10] = Drug level in rat intestine at 150 umol/kg, po measured measured up to 6 hrs by LC-MS/MS analysis; assay type: ADME, organism-based; conditions: in vivo
Summary of the method: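 Single oral dose of 150 μmol/kg to SD rats, half male and half female, n=6 per group. Rats decapitated at 10 min, 30 min, 2 h and 6 h. Tissues dissected, saline-washed, weighed and homogenised in acetonitrile/water 1:9 (125 mg/mL). Drug level measured against plasma; mean ± SE.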

[11] = Genotoxicity in Salmonella typhimurium by Ames test; assay type: toxicity; conditions: salmonella enterica subsp. enterica serovar typhimurium
[12] = Oral bioavailability in Sprague-Dawley rat at 75 umol/k measured up to 1440 mins by LC/MS/MS analysis; assay type: ADME, organism-based; conditions: in vivo, 75 umol/kg
Summary of the method: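 Sprague-Dawley rats (200-250 g, half male, half female, n = 8 per route), fasted about 12 h. Dosed i.v. via tail vein at 75 μmol/kg or orally at 75-600 μmol/kg. Heparinised blood taken 0-1440 min; plasma protein-precipitated with acetonitrile and assayed by LC/MS/MS; bioavailability from oral vs i.v. exposure.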

[13] = Drug metabolism in rat bile assessed as (2S,3S,4S,5R,6R)-3,4,5-trihydroxy-6-[(2R)-2-(3-hydroxy-2-methyl-4-oxo-1-pyridyl)-3-phenylpropoxy]tetrahydropyran-2-carboxylic acid/(2S,3S,4S,5R,6S)-6-[[1-[(1R)-1-benzyl-2-hydroxyethyl]-2-methyl-4-oxo-3-pyridyl]oxy]-3,4,5-trihydroxy-tetrahydropyran-2-carboxylic acid ratio formation at 150 umol/kg, po measured over 8 hrs by LC/TOF/MS/MS analysis; assay type: ADME, organism-based; conditions: in vivo
Summary of the method: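 Bile collected from rats after an oral dose of 150 μmol/kg. Metabolites characterised by β-glucuronidase hydrolysis and LC-TOFMS/MS. M2/M1 ratio followed over 8 h.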

[14] = Apparent clearance in Sprague-Dawley rat at 75 umol/kg, po measured up to 1440 mins by LC/MS/MS analysis; assay type: ADME, organism-based; conditions: in vivo, read-out: CL(app) (converted)
[15] = AUC (0 to infinity) in Sprague-Dawley rat at 75 umol/kg, po measured up to 1440 mins by LC/MS/MS analysis; assay type: ADME, organism-based; set-up: dose 75 umol/kg, route oral, time infinity; conditions: in vivo, 24 h
[16] = Binding affinity to Ni2+ ion assessed as affinity constant by spectrophotometric titration method; summary of the method: as §2
[17] = Binding affinity to Mg2+ ion assessed as pM value by spectrophotometric titration method
[18] = Apparent clearance in Sprague-Dawley rat at 600 umol/kg, po measured up to 1440 mins by LC/MS/MS analysis; assay type: ADME, organism-based; conditions: in vivo, read-out: CL(app) (converted)
[19] = Ratio of drug level in kidney to plasma in rat at 150 umol/kg, po measured within 10 mins by LC-MS/MS analysis; assay type: ADME, organism-based; conditions: kidney and plasma; summary of the method: as §1
[20] = Drug metabolism in rat liver microsomes assessed as glucuronidation incubated for 1 hr relative to deferiprone; assay type: ADME, Microsome
Summary of the method: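 Compound incubated 1 h with rat or human liver microsomes, n = 4, mean ± SD. Glucuronide formed given as percentage of total chelator added. Oxidative metabolism assessed separately.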

Rattus norvegicus = experiment: Iron scavenging activity in 59Fe-ferritin-loaded rat assessed as iron mobilization level at 450 umol/kg, po dosed 1 hr after 59Fe-ferritin injection and measured 24 hrs after 59Fe-ferritin injection by gamma counting method relative to control; assay type: functional
Summary of the method: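 Male SD rats, 300 g, fasted overnight, given about 1 μC 59Fe-ferritin i.v. under isoflurane. Chelator gavaged 1 h later, then rats housed in metabolic cages; food returned 1 h after dosing. Killed 24 h after 59Fe-ferritin. Urine, faeces, liver and gut gamma-counted. 8 rats per condition.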

[21] = AUC (0 to infinity) in Sprague-Dawley rat at 600 umol/kg, po measured up to 1440 mins by LC/MS/MS analysis; assay type: ADME, organism-based; set-up: dose 600 umol/kg, time infinity, route oral; conditions: in vivo, 24 h
[22] = Ratio of drug level in stomach to plasma in rat at 150 umol/kg, po measured within 10 mins by LC-MS/MS analysis; assay type: ADME, organism-based; conditions: stomach and plasma; summary of the method: as §1
[23] = Apparent volume of distribution in Sprague-Dawley rat at 300 umol/kg, po measured up to 1440 mins by LC/MS/MS analysis; assay type: ADME, organism-based; conditions: in vivo, 24 h
[24] = Lipophilicity coefficient, logP of the compound in Tris buffer at pH 7.0 (100 mM/n-octanol); assay type: physicochemical
Summary of the method: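 Octanol/water partition measured between n-octanol and 100 mM Tris buffer, pH 7.0.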

In the case of `Cc1c(O)c(O)cc[n+]1[C@@H](CO)Cc1ccccc1.[Cl-]`, the CL/F [1] is reported as 15.3 mL/min/kg, the Activity [2] is reported as “Toxic” and the Activity (Mus musculus [3]) is reported as “Non-Toxic”. For the same compound, the Activity (Mus musculus [4]) was “Non-Toxic”, the Kp at 10 min [5] was 3.3 to 8.8 and the K [6] was 6.22 pM. The log K [6] was 7.32, the Activity (Mus musculus [7]) was “Non-Toxic” and the Kp at 10 min [8] was 3.3 to 8.8. For the same compound, the Kp at 10 min [9] was 3.3 to 8.8, the Drug uptake [10] was “Not Active” and the Activity [11] was “Non-Toxic”. For the same compound, the bioavailability [12] was 82.6%, the Ratio [13] was 2.3 to 6.9 and the CL/F [14] was 21.2 mL/min/kg. The AUC [15] was 16400 ng·h/mL, the log K [16] was 6.92 and the pM [17] was 7.59. For the same compound, the CL/F [18] was 15.2 mL/min/kg, the Kp at 10 min [19] was 3.3 to 8.8 and the Drug metabolism [20] was “Metabolite_Detected”. For the same compound, the Activity (Rattus norvegicus) was 24.8%, the AUC [21] was 181000 ng·h/mL and the Kp at 10 min [22] was 3.3 to 8.8. For the same compound, the Vz [23] was 3.72 L/kg and the logD [24] was 0.62.
